# High-throughput results: PubChem, several laboratories
# An excerpt weighted towards active compounds, which were near 2.5% of everything screened.
# Rin1 Abl inh: human Rin1-Abl interaction inhibition | inhibition, % at 7.35 µM | 360,000 compounds, 0.4% hits | AID 588664 | TR-FRET Rin1/Abl binding, biochemical; in the data active = inhibition above about 5%, passing the limit was not always enough
# MBD2 DNA inh: inhibitors of human MBD2 binding to methylated oligonucleotide; Q9UBB5; TR-FRET; inhibition, % at 4.4 µM; 370,000 compounds, 0.31% hits; in the data active = inhibition above about 13%
# UHRF1 MBD2 ctr: UHRF1 methyl-DNA binding inhibition. Q96T88. UHRF1 binding to methylated oligo, TR-FRET. inhibition, % at 4.4 µM. 370,000 compounds, 0.75% hits. AID 687016; in the data active = inhibition above about 21%;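 note: UHRF1 SRA domain binding a hemimethylated CpG hairpin DNA probe; 0% = median of test compound wells and 100% = reference inhibitor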
# ABHD5 PLIN5 PPI: inhibitors of human ABHD5-perilipin-5 interaction; Q00G26+Q8WTS1; Split G. princeps luciferase complementation, luminescence, 4 h; inhibition, % at 4 µM; 360,000 compounds, 0.78% hits; AID 602281;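 active = inhibition above the mean inhibition across every tested compound plus 3 SD, cut at about 22% in these data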;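 note: 0% = DMSO only wells and the 100% control is not disclosed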
# Arr AP2 block: inhibitors of human beta-arrestin and AP2 interaction | FITC-arrestin peptide / GST-AP2 beads, flow cytometry; AP2 beta2 appendage carries R879A mutation | inhibition, % at 10 µM | 340,000 compounds, 0.31% hits;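 active = inhibition above a set limit, near 3 SD of compounds lacking own fluorescence, cut at about 54% in these data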;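 note: plate controls were DMSO wells for no effect and 5 µM unlabelled arrestin peptide for full effect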
#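 test system = AP2 appendage R879A on GSH beads | buffer or medium = PBS plus Tween 20 (0.05%) and BSA (0.1%) | incubation = 12 min plus 1 h, RT | detection = bead flow cytometry, FITC channel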
# Beta2AR agonist: agonists of human beta-2 adrenergic receptor inducing internalization; P07550; response, % (no concentration beside the values); 340,000 compounds, 0.43% hits; Am2.2-beta2AR cells, FAP receptor internalization, flow cytometry;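 active = response above a set limit, near 3 SD of response in nonfluorescent compounds, cut at about 42% in these data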
# Target sequence (P07550 whole entry, looked up): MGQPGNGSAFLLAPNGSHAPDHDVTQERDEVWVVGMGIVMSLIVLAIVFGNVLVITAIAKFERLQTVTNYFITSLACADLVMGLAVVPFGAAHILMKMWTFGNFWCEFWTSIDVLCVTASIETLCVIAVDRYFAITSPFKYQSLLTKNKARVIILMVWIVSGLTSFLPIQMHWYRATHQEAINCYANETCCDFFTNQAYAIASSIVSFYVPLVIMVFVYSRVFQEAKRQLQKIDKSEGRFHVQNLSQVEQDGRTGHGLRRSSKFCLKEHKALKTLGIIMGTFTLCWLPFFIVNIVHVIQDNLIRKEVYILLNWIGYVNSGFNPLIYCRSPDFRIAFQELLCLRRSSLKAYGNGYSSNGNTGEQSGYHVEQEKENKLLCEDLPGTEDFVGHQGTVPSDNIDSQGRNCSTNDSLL
# * = called active by the depositor; . = no result given.
SMILES,Rin1 Abl inh,MBD2 DNA inh,UHRF1 MBD2 ctr,ABHD5 PLIN5 PPI,Arr AP2 block,Beta2AR agonist
O=c1cc2oc3cc(O)c(O)cc3c(-c3ccccc3[N+](=O)[O-])c-2cc1O,65*,13,41*,11,20,-7
COCCn1nnnc1CN(Cc1ccco1)Cc1cc2cc3c(cc2[nH]c1=O)OCO3,-5,1,-3,22*,1,6
CN(C)c1ccc(/C=C/C(=O)c2ccccc2)cc1[N+](=O)[O-],-4,-4,-5,16,-3,7
N#CCN(C(=O)COC(=O)CCCNC(=O)c1ccc(Cl)cc1)c1ccccc1,4,0,50*,-5,-6,7
COCc1cc(N2CCCC2)nc(-c2ccccc2)n1,5,-5,-1,-2,12,-8
CC(C)n1nnnc1C1(C)CCCCC(=O)N1Cc1cccc(C(F)(F)F)c1 (centres undefined),.,3,2,.,.,.
CCCCN(C)C(=O)c1ccc2c(c1)NC(=O)C(C)(C)O2,.,-5,-1,.,.,.
O=S1(=O)C=CCN1Cc1cn(Cc2cccc(Cl)c2)nn1,.,6,5,.,.,.
CN(Cc1ccccc1)C(=O)COC(=O)/C=C/c1ccco1,2,0,1,13,11,2
CCCCCn1nnnc1C1(C)CN(S(C)(=O)=O)CC(=O)N1Cc1ccco1 (centres undefined),.,0,-1,.,.,.
COCCN1CC(CNC(=O)c2cc(COc3ccc(C)c(C)c3)on2)CC1=O (centres undefined),0,7,21*,-9,23,-580
CCCCCN1CCCCC(NC(=O)C(C)(C)C)C1=O (centres undefined),.,4,-1,.,.,.
Cc1ccc(N(C(=O)Nc2ccccc2)C2=NCC(C)S2)cc1 (centres undefined),-7,-4,0,6,8,-1
C=CCNC(=O)N1CCC(c2nc3ccc(Cl)cc3[nH]2)CC1,.,1,1,.,.,.
COc1cc(/C=C/C(=O)N2CCN(C(=O)/C=C/c3cc(OC)c(OC)c(OC)c3)CC2)cc(OC)c1OC,0,.,.,0,4,-2
CCNc1ccc(Br)cc(C(=O)/C=C/c2ccc(Cl)cc2Cl)c1=O,2,-8,-3,47*,25,-97
Cc1ccc(C2CCC3(CCC(=O)N3CCOC(=O)Nc3ccc(F)cc3)CC2)cc1 (centres undefined),.,5,0,.,.,.
O=C(Nc1nc(-c2ccco2)c(-c2ccco2)s1)c1ccc(F)cc1F,6,-6,-2,18,32,2
Cc1cccc(C)c1N1CCN(S(=O)(=O)c2ccccc2)CC1,2,-1,1,-1,7,-13
Cc1ccc(S(=O)(=O)/N=C2\C=C(Nc3ccc(O)cc3)C(=O)c3ccccc32)cc1,-2,.,.,-6,-1,74*
CCC(=O)OCCNc1cc(SCCC(=O)OC)c2nonc2c1[N+](=O)[O-],-7,-11,-9,-14,32,77*
CN(CCOC(=O)/C=C/c1ccco1)Cc1ccccc1,0,7,26*,5,6,-2
O=[N+]([O-])c1cc(S(=O)(=O)N2CCCCCC2)ccc1F,-1,3,17,4,-5,50*
COc1ccc(C(c2c(O)ccc3ccccc23)N2CCOCC2)c(OC)c1 (centres undefined),-4,0,-3,96*,-6,18
CC(=O)Nc1ccc(S(=O)(=O)/N=C2\C(=O)c3ccccc3C([O-])=C2n2cc[n+](-c3ccccn3)c2)cc1,0,-4,44*,-7,11,11
SMILES,Rin1 Abl inh,MBD2 DNA inh,UHRF1 MBD2 ctr,ABHD5 PLIN5 PPI,Arr AP2 block,Beta2AR agonist
C=CCN1C(=O)[C@H](CC(=O)NCc2cccs2)[C@@]2(C(=O)OCC)CCCC=C12,.,-2,2,.,.,.
Cc1cc(=O)oc2c(C)c(OC(C)C(=O)Nc3ccc(N4CCC(C)CC4)cc3)ccc12 (centres undefined),1,-6,-2,3,-12,83*
COC(=O)[C@]12C[C@H](CC(=O)N3CCOCC3)C(=O)N(CCc3ccc(OC)c(OC)c3)C1=C[C@H](C(C)C)O[C@@H]2C1CC1,.,-5,-2,.,.,.
COc1ccc(N2CCN(C(=O)c3ccc4c(c3)[nH]c(=S)n3c5ccccc5nc43)CC2)cc1,.,8,43*,.,.,.
C#Cc1cccc(OC[C@@H](O)CN2CCC(C(O)(c3ccccc3)c3ccccc3)CC2)c1,.,2,-1,.,.,.
COC(=O)C(C(=O)OC)c1ccc(-n2cccc2)cc1,2,-1,4,2,56*,5
